DAGLB inh: blocks human DAGLB lipase activity. 340,000 tested, 0.059% active. HEK293T DAGLB membrane lysate, EnzChek fluorogenic substrate. Q8NCG7. inhibition, % at 5.17 µM; in the data active = inhibition above about 34%;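 also: 0% = enzyme with vehicle and 100% = wells lacking enzyme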
Target sequence (Q8NCG7 whole entry, looked up): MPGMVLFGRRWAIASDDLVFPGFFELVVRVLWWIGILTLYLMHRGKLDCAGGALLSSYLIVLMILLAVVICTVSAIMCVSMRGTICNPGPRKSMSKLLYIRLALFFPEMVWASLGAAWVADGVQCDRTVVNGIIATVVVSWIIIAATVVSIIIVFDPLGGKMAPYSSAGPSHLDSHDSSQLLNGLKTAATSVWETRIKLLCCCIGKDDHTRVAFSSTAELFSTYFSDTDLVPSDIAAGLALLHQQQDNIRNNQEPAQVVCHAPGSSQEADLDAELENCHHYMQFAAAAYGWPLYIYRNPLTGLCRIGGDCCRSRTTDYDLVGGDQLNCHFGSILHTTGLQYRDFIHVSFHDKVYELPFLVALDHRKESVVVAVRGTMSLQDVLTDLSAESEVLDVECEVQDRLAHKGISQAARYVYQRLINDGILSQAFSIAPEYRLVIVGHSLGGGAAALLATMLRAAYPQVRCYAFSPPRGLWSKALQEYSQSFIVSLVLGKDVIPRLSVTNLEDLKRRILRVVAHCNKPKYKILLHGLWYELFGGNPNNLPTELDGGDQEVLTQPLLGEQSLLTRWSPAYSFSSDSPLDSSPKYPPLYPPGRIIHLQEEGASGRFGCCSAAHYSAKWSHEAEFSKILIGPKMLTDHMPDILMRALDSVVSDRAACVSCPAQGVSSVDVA
TAAR1 agonist: human TAAR1 agonism. CHO RD-HGA16 TAAR1, Fluo-8 calcium fluorescence; vehicle wells 0%, saturating PEA agonist 100%. activation, % at 3 µM. 360,000 tested, 0.99% active. AID 624467;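 active = activation above the mean activation of all test compounds in the run plus 3 SD, cut at about 38% in these data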
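Assay system: CHO-derived RD-HGA16 cells with stable Gα16 and human TAAR1; timing: 17-24 h seeding, 75 min 37 °C dye, 30 min RT; read-out: % activation from peak over basal fluorescence ratio, DMSO-to-PEA scaled; measured by: kinetic Fluo-8 calcium fluorescence; benchmarks: low control DMSO, high control PEA (EC100); doses: 3 µM single concentration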
MPTP inh: inhibitors of mitochondrial permeability transition pore | AID 602449 | 360,000 tested, 1.4% active | inhibition, % at 10 µM | isolated mouse mitochondria, Ca2+ swelling absorbance, 30 min;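 active = inhibition of 50% or more, scaled per plate between neutral and stimulator controls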;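 also: 0% = DMSO wells given calcium and 100% = 1 mM EGTA wells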
GPR7 antag: human neuropeptides B/W receptor 1 antagonism. GPR7-expressing cells, fluorescence antagonist assay. 290,000 tested, 1.1% active. inhibition, % at 4.4 µM. P48145; in the data active = inhibition above about 16%, passing the limit was not always enough;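 also: cells stimulated with the agonist NPW; 0% = agonist with vehicle and 100% = vehicle without agonist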
TAAR1 antag: human TAAR1 antagonism; CHO RD-HGA16 TAAR1, Fluo-8 calcium fluorescence, antagonist; inhibition, % at 3 µM; 360,000 tested, 1.5% active;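 active = inhibition above a per-plate cutoff, the mean inhibition of test compounds on that plate plus 3 SD, cut at about 49% in these data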;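 also: 0% = DMSO plus EC80 beta-PEA response and 100% = DMSO alone without agonist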
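System: CHO RD-HGA16 cells bearing hTAAR1. Reagent: EC80 β-phenethylamine stimulus. Schedule: seeding 17-24 h prior, 75-min 37 °C, 30-min RT dye loading. Signal: Fluo-8 intracellular calcium dye fluorescence, real-time kinetic reads. Read-out: % inhibition from peak post-agonist over basal fluorescence ratio. Benchmarks: vehicle wells and EC80 agonist wells. Replicates: n of 1.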
GPR7 antag conf: confirmation of human GPR7 antagonists. shares compounds with GPR7 antag. 2,400 tested, 52% active. GPR7-expressing cells, calcium fluorescence antagonist mode. inhibition, % at 4.4 µM; in the data active = inhibition above about 24%;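 also: stimulated with the GPR7 agonist NPW; 0% = agonist plus vehicle and 100% = vehicle alone without agonist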
MCHR1 antagonist: MCHR1 (human) antagonism in GPR7 counter-screen | shares compounds with GPR7 antag | MCHR1-expressing cells, fluorescence antagonist assay | inhibition, % at 4.4 µM | 2,400 tested, 62% active;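 also: 0% = vehicle with agonist and 100% = vehicle without agonist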
Rh123 counter: membrane potential counter-screen of mitochondrial pore inhibitors. 5,000 tested, 78% active. shares compounds with MPTP inh. inhibition, % at 10 µM. isolated mitochondria, Rhodamine 123 fluorescence. AID 624504;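 also: 0% = DMSO vehicle and 100% = positive control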
TAAR1 ag conf: confirmation of human TAAR1 agonists; shares compounds with TAAR1 agonist; CHO RD-HGA16 TAAR1, Fluo-8 calcium fluorescence; scaled: DMSO 0%, maximal phenethylamine 100%; activation, % at 3 µM; 2,400 tested, 82% active; AID 651783;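 active = activation above a cutoff set at the run's mean compound activation plus 3 SD, cut at about 39% in these data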
Ga16 nonsel ag: nonselective agonist in parental cells, TAAR1 agonist counter-screen; 2,400 tested, 50% active; CHO-Ga16 parental, Fluo-8 calcium fluorescence; normalized to maximal ATP response, DMSO zero; shares compounds with TAAR1 agonist; activation, % at 3 µM;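 active = activation above the run cutoff, the mean activation over all tested wells plus 3 SD, cut at about 12% in these data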;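 also: 0% = DMSO wells and 100% = maximal ATP response on the peak over basal ratio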
TAAR1 desens: TAAR1 response desensitization, agonist counter-screen | shares compounds with TAAR1 agonist | CHO RD-HGA16 hTAAR1, Fluo-8 calcium, beta-PEA response inhibition | inhibition, % at 3 µM | 2,400 tested, 46% active;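 active = inhibition above the run cutoff, the mean inhibition of all test compounds plus 3 SD, cut at about 49% in these data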;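 also: beta-PEA stimulus applied at its EC80; loss of beta-PEA calcium signal after compound pretreatment read as receptor desensitization; 0% = DMSO with beta-PEA at EC80 and 100% = DMSO alone without agonist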
Ga16 antag count: counter-screen for TAAR1 agonists: nonselective Ga16 antagonists; 2,400 tested, 39% active; CHO-Ga16 ATP-induced calcium, Fluo-8 fluorescence; inhibition, % at 3 µM; AID 651952; shares compounds with TAAR1 agonist;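 active = inhibition above the plate's mean compound inhibition plus 3 SD, computed per plate, cut at about 22% in these data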;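 also: 0% = EC80 ATP with DMSO and 100% = DMSO wells without ATP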
An asterisk follows results filed as active. Only some compounds are listed: those with a hit (about 4% of all), similar ones and a draw of the others. Rule as the data show it, unless noted: active = inhibition above about 22%; inactive = the rest.

`c1ccc(CCn2nnnc2C(c2cccs2)N2CCN(Cc3ccc4c(c3)OCO4)CC2)cc1` (stereo unspecified) gave DAGLB inh -5.0, TAAR1 agonist 85.1*, MPTP inh -0.8, GPR7 antag 21.7*, TAAR1 antag 73.2*, GPR7 antag conf 21.3, MCHR1 antagonist 34.4*, TAAR1 ag conf 95.5*, Ga16 nonsel ag 0.6, TAAR1 desens 88.6* and Ga16 antag count 2.9.
For Nc1nc2c(ncn2[C@@H]2O[C@H](C(=O)NCC(F)(F)F)[C@@H](O)[C@H]2O)c(=O)[nH]1 the results were TAAR1 agonist 0.8 and TAAR1 antag -21.0.
Oc1ccc(/C=N/N2CCN(Cc3ccccc3)CC2)cc1 was read as DAGLB inh 1.9, TAAR1 agonist 6.4, MPTP inh 0.4, GPR7 antag 11.3 and TAAR1 antag -11.4.
`COc1cc2c(c(O)c1OC)C1Cc3ccc(OC)c(OC)c3CN1CC2` (stereo unspecified) gave TAAR1 agonist 2.1, MPTP inh -0.9 and TAAR1 antag -9.1.
Screening Cc1cc(NC2CCCCC2)nc(NCc2ccccc2)n1 returned DAGLB inh 0.2, TAAR1 agonist 67.3*, MPTP inh 85.8*, GPR7 antag 23.9*, TAAR1 antag 19.0, GPR7 antag conf 50.8*, MCHR1 antagonist 80.7*, Rh123 counter 110.9*, TAAR1 ag conf 75.5*, Ga16 nonsel ag 52.3*, TAAR1 desens 59.2* and Ga16 antag count 39.0*.
For Cc1ccc2cc(CN(Cc3ccc4c(c3)OCO4)Cc3nnnn3Cc3ccco3)c(=O)[nH]c2c1 the results were DAGLB inh 3.9, TAAR1 agonist 6.7, MPTP inh 1.0, GPR7 antag -7.3 and TAAR1 antag 46.7.
`Cc1ccc(SCC(=O)Nc2ccc(N3CCN(C)CC3)c(F)c2)c(C)c1` gave DAGLB inh 0.3, TAAR1 agonist 60.1*, MPTP inh 1.4, GPR7 antag 38.3*, TAAR1 antag 52.3*, GPR7 antag conf 2.7, MCHR1 antagonist 9.6, TAAR1 ag conf 79.6*, Ga16 nonsel ag 1.8, TAAR1 desens 75.0* and Ga16 antag count 6.9.
`COCCNC(=O)C(c1cccs1)N(Cc1cccs1)C(=O)Cn1nnc2ccccc21` (stereo unspecified) gave DAGLB inh -2.2, TAAR1 agonist 14.2, MPTP inh -0.9, GPR7 antag 3.4 and TAAR1 antag 5.6.
For S=C(Nc1ccc(Cl)c(Cl)c1)NC1CCN(Cc2ccccc2)CC1 the results were DAGLB inh -6.3, TAAR1 agonist 112.4*, MPTP inh 47.9, GPR7 antag 32.9*, TAAR1 antag 74.4*, GPR7 antag conf 70.1*, MCHR1 antagonist 94.4*, TAAR1 ag conf 98.3*, Ga16 nonsel ag 56.6*, TAAR1 desens 89.3* and Ga16 antag count 67.3*.
COc1cccc(CN(C)C(=O)c2cc(-c3ccc(F)cc3)nc3ccccc23)c1 was read as DAGLB inh -5.1, MPTP inh -0.1 and GPR7 antag -15.4.
`O=C(COc1ccc(S(=O)(=O)N2CCOCC2)cc1)Nc1cccc([N+](=O)[O-])c1` gave DAGLB inh -2.1, TAAR1 agonist 3.2, MPTP inh -0.1, GPR7 antag -11.4 and TAAR1 antag 3.0.
`CC(Oc1ccc(Cl)cc1)C(=O)Nc1ccc(S(=O)(=O)N2CCOCC2)cc1` (stereo unspecified) gave DAGLB inh -1.4, TAAR1 agonist 110.5*, MPTP inh 0.0, GPR7 antag 55.6*, TAAR1 antag 47.9, GPR7 antag conf 53.5*, MCHR1 antagonist 61.0*, TAAR1 ag conf 114.3*, Ga16 nonsel ag 72.2*, TAAR1 desens 74.8* and Ga16 antag count 42.2*.
`Nc1cc(S(=O)(=O)N2CCCCC2)ccc1N1CCOCC1` gave DAGLB inh 0.8, TAAR1 agonist 2.4, MPTP inh -2.5, GPR7 antag 3.1 and TAAR1 antag -25.3.
CC(c1ccccc1C(O)(c1ccccc1)c1ccccc1)N(C)C (stereo unspecified) was read as DAGLB inh -0.9, TAAR1 agonist 114.2*, MPTP inh 0.2, GPR7 antag 68.3*, TAAR1 antag 73.9*, GPR7 antag conf 91.7*, MCHR1 antagonist 96.2*, TAAR1 ag conf 112.8*, Ga16 nonsel ag 70.3*, TAAR1 desens 97.9* and Ga16 antag count 63.2*.
Screening C[C@@H]1CN([C@@H](C)CO)C(=O)CCCn2cc(nn2)CO[C@H]1CN(C)C(=O)Nc1ccc(C(C)(C)C)cc1 returned TAAR1 agonist 2.9 and TAAR1 antag -0.6.
Screening Cc1noc(C)c1NC(=O)N(C)C[C@@H]1OCc2cn(nn2)CCCC(=O)N([C@@H](C)CO)C[C@H]1C returned TAAR1 agonist 0.8 and TAAR1 antag 9.1.
`CC(C)NS(=O)(=O)c1ccc(NC(=O)C(C)Oc2ccc(C(=O)c3ccccc3)cc2)cc1` (stereo unspecified) gave DAGLB inh -1.0, TAAR1 agonist 122.9*, MPTP inh 26.8, GPR7 antag 90.9*, TAAR1 antag 105.2*, GPR7 antag conf 91.5*, MCHR1 antagonist 95.9*, TAAR1 ag conf 121.6*, Ga16 nonsel ag 84.5*, TAAR1 desens 104.5* and Ga16 antag count 85.6*.
`Cc1ccccc1CN1CCN(C(=O)[C@H]2O[C@@H](n3cnc(C(N)=O)n3)[C@H](O)[C@@H]2O)CC1` gave TAAR1 agonist 2.6 and TAAR1 antag -11.2.
`CCn1c(CNc2ccc(Cl)cc2)nnc1SCCN1CCCCC1` gave DAGLB inh 0.5, TAAR1 agonist 7.9, MPTP inh 0.4, TAAR1 antag -13.5 and MCHR1 antagonist 14.6.
